Measured values as given in ChEMBL document CHEMBL1914368, “Imidazo[1,5-a]quinoxalines as irreversible BTK inhibitors for the treatment of rheumatoid arthritis” (Bioorg Med Chem Lett, 2011).

Columns and labels:
[1] = molecular target: Tyrosine-protein kinase Fyn (Homo sapiens, UniProt P06241); experiment: Inhibition of FYN relative to control
[2] = molecular target: Proto-oncogene tyrosine-protein kinase Src (Homo sapiens, UniProt P12931); experiment: Inhibition of SRC relative to control; conditions: concentration not given here
Sequence of Proto-oncogene tyrosine-protein kinase Src (P12931 2-536 limits assumed): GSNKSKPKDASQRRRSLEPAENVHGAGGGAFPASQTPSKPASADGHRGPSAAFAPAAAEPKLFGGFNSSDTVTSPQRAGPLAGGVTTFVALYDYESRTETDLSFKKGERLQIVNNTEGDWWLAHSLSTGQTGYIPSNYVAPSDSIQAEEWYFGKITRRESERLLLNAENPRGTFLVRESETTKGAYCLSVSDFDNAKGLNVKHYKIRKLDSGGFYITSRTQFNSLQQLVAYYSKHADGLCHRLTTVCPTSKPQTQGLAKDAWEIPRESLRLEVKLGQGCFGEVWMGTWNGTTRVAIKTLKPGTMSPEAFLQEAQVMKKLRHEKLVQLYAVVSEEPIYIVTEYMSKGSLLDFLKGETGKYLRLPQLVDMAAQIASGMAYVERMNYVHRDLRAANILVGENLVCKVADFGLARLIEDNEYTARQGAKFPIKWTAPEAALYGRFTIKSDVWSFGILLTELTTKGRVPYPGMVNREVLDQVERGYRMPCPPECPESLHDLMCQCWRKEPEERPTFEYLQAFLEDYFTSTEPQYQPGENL

[3] = molecular target: Mitogen-activated protein kinase 3 (Homo sapiens) (UniProt P27361); experiment: Inhibition of MAPK3 relative to control; conditions: concentration not given here
Sequence of Mitogen-activated protein kinase 3 (Homo sapiens) (P27361 whole entry): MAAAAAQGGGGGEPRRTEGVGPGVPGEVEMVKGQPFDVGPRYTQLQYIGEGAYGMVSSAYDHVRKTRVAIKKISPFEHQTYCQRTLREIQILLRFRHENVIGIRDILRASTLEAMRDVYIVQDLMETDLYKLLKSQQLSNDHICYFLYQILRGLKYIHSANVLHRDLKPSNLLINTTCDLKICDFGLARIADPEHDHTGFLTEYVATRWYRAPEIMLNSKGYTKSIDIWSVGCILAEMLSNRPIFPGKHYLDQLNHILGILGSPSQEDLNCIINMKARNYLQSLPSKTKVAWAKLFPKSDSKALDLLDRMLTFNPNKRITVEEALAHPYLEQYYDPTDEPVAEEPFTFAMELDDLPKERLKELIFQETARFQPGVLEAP

[4] = molecular target: Vascular endothelial growth factor receptor 1 (Homo sapiens) (UniProt P17948); experiment: Inhibition of FLT1 relative to control; conditions: concentration not given here
Sequence of Vascular endothelial growth factor receptor 1 (Homo sapiens) (P17948 whole entry): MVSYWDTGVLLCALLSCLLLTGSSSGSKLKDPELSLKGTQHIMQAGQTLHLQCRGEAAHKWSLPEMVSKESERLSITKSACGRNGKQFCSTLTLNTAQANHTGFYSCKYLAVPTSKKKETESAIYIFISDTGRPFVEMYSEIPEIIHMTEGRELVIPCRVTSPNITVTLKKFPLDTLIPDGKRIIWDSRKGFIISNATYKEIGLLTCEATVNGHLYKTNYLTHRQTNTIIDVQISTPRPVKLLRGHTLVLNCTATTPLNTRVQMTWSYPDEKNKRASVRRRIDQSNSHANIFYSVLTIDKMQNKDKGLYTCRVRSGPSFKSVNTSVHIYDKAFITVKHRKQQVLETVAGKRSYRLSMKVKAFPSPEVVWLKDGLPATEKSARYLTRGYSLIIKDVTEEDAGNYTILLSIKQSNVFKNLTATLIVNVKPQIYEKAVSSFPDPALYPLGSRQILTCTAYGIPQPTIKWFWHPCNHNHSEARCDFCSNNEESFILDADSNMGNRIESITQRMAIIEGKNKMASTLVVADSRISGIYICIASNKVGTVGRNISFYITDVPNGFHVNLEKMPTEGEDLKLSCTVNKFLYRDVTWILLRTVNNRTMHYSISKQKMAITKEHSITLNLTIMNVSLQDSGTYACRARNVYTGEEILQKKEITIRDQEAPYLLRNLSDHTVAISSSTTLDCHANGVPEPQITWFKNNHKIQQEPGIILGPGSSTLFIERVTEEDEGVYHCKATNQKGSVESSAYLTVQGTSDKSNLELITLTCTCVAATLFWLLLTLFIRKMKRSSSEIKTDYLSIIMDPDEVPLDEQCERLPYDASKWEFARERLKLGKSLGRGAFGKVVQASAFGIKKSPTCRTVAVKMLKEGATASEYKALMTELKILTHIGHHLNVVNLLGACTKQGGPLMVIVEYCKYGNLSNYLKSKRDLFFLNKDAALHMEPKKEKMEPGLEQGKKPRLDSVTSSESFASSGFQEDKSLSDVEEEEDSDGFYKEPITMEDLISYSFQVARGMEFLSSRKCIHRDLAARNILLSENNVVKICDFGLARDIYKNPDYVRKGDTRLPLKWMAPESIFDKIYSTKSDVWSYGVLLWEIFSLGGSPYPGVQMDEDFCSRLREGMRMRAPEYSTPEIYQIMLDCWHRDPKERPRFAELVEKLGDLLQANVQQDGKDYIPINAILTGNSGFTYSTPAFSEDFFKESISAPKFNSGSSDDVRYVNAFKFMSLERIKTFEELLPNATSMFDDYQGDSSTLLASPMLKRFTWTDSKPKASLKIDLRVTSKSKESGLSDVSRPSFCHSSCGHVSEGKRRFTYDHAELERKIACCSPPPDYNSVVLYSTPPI

[5] = molecular target: Mitogen-activated protein kinase 10 (Homo sapiens) (UniProt P53779); experiment: Inhibition of JNK3 relative to control; conditions: concentration not given here
Sequence of Mitogen-activated protein kinase 10 (Homo sapiens) (P53779 whole entry): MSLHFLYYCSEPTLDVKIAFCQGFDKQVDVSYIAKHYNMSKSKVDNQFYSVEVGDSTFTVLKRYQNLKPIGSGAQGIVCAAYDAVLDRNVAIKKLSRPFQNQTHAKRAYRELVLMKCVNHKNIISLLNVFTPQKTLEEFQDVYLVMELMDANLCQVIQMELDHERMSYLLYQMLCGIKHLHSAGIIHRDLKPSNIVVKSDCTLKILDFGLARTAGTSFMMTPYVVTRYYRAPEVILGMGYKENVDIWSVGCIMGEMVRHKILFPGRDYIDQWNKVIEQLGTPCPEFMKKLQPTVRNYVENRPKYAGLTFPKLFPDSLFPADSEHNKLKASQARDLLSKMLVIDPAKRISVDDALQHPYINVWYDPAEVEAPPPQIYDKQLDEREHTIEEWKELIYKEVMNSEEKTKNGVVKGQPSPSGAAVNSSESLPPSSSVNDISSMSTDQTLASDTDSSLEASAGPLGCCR

[6] = Half life in mouse at 10 mg/kg, po; format: ADME, organism-based; design: dose 10 mg/kg, route oral; conditions: in vivo
[7] = molecular target: Ribosomal protein S6 kinase alpha-1 (Homo sapiens) (UniProt Q15418); experiment: Inhibition of RSK1 relative to control; conditions: concentration not given here
Sequence of Ribosomal protein S6 kinase alpha-1 (Homo sapiens) (Q15418 whole entry): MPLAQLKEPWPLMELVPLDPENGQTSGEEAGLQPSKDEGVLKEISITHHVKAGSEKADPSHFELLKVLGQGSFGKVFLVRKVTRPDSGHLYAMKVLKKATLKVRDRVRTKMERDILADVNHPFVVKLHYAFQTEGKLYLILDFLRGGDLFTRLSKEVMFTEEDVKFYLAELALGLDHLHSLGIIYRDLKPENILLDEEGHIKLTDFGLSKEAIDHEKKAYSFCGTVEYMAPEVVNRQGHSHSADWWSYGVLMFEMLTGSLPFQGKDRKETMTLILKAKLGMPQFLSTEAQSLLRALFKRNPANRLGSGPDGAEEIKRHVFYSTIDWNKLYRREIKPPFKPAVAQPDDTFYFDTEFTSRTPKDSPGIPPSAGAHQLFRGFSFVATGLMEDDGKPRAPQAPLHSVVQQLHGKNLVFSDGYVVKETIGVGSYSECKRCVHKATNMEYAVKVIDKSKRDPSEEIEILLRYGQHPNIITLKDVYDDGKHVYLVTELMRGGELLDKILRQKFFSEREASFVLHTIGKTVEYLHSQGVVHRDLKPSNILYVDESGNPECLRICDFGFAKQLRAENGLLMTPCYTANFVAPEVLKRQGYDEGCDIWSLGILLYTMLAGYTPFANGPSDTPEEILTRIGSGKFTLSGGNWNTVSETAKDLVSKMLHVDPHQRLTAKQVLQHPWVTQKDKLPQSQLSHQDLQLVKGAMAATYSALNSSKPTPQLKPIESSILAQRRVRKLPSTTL

[8] = molecular target: Tyrosine-protein kinase FRK (Homo sapiens, UniProt P42685); experiment: Inhibition of FRK relative to control
Sequence of Tyrosine-protein kinase FRK (P42685 whole entry): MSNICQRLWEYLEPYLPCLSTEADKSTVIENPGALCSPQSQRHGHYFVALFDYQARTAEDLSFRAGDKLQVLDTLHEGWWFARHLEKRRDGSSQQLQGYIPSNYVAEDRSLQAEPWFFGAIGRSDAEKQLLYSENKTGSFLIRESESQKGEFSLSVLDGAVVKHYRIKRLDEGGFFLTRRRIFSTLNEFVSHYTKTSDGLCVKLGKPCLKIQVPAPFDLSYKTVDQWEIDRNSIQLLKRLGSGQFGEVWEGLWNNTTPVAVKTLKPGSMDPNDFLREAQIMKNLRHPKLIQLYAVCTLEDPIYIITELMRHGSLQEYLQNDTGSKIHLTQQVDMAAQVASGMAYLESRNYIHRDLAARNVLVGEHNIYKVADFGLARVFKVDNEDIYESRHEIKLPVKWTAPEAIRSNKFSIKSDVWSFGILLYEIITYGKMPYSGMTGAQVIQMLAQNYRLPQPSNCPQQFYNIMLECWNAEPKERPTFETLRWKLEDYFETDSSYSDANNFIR

[9] = Tmax in mouse at 10 mg/kg, po; format: ADME, organism-based; design: dose 10 mg/kg, route oral; conditions: in vivo
In short: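 Mouse pharmacokinetics from single dosing at 2 mg/kg iv and 10 mg/kg po. The study derived AUC, T1/2, clearance, Vss, Tmax, Cmax and oral bioavailability (%F) from the paired iv and po arms.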

[10] = Clearance in mouse at 2 mg/kg, iv; format: ADME, organism-based; design: dose 2 mg/kg, route intravenous; conditions: in vivo

IC50 [1]: 892 nM
inhibition ([1]; concentration not given here): 40%
inhibition [2]: 43%
inhibition [3]: 1%
inhibition [4]: 1%
inhibition [5]: 0%
half-life [6]: 2 h
inhibition [7]: 0%
IC50 [8]: 611 nM
inhibition ([8]; concentration not given here): 60%
Tmax [9]: 3 h
clearance [10]: 63 mL/min/kg
Structure (SMILES): Cc1ccccc1Nc1nc2cc(F)c(N(C)C(=O)/C=C/CN(C)C)cc2n2cncc12
